# EP2 antag = blocks the human prostaglandin E2 receptor EP2; P43116; C6 glioma cells expressing human EP2, cAMP TR-FRET; cells stimulated with saturating PGE2; inhibition, % at 25 µM; 260,000 tested, 0.52% active; AID 1422;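 active means percent inhibition above 40 after rounding to a whole number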;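 further: rat C6 glioma host cells with rolipram phosphodiesterase inhibitor present; the protocol text gives 20 µM as final concentration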
# FXIa inh = blocks human coagulation factor XIa protease activity; purified FXIa, Boc-Glu-Ala-Arg-AMC fluorogenic substrate; 220,000 tested, 0.14% active; inhibition, % at 5 µM;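 active means inhibition of at least 40%; inactive means inhibition below 40%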;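 further: fluorescence of freed AMC excited at 355 nm; 0% = enzyme without compound and 100% = no enzyme blank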
# hK5 inh = kallikrein 5 (human) inhibition; recombinant hK5, fluorogenic AMC substrate cleavage; inhibition, % at 5 µM; Q9Y337; 210,000 tested, 0.59% active;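 active means inhibition of 40% or more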;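 further: 0% = enzyme controls without compound and 100% = no-enzyme blanks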
# Target sequence (Q9Y337 67-293 limits assumed): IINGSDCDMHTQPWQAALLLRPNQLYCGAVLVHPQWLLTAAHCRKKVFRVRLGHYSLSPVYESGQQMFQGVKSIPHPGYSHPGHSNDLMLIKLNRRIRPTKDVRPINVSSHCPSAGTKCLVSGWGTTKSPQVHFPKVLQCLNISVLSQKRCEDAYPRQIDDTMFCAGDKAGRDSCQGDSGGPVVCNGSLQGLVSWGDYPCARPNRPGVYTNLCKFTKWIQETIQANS
# thrombin 1536 = inhibitors of human thrombin; alpha-thrombin, Boc-VPR-AMC fluorogenic substrate cleavage; inhibition, % at 5 µM; 220,000 tested, 0.26% active;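 active means inhibition at or above 40%; inactive means inhibition below 40%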;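 further: 0% = enzyme with no compound and 100% = wells without enzyme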
#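 System: Human alpha-thrombin protein | Medium: pH 7.5 Tris (50 mM) with NaCl 150 mM, Tween 20 0.05% | Times: Enzyme reaction carried out at room temperature | Detection: AMC fluorescence, 355/460 nm | Evaluation: Percent inhibition scaled between no-compound controls and no-enzyme blanks | Benchmarks: Enzyme without compound as high, wells lacking enzyme as low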
# EP2 mod = modulators of human EP2 prostaglandin E2 receptor | P43116 | EP2-expressing cells, cAMP HTRF FRET, PGE2 co-stimulation | induction, % at 25 µM | 260,000 tested, 0.83% active;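 active means compounds whose cAMP rise, as percent of the full-agonist control response, exceeds 60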;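 further: rat C6 glioma line stably carrying human EP2 under a CMV promoter; the protocol text gives 20 µM as final concentration; 100% = response of wells given 1 µM PGE2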
# FXIIa inh = inhibitors of human coagulation factor XIIa. P00748. purified FXIIa, Boc-QGR-AMC fluorogenic substrate, 2 h. inhibition, % at 5 µM. 220,000 tested, 0.3% active. AID 800; in the data active means inhibition above about 40%;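 further: 0% = enzyme with no compound and 100% = blank without enzyme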
# Numbers without * were called inactive; . = no result given; ! = repeats disagree. A selection: hits, their analogues and other compounds. The true share with any hit is near 2.1%.
SMILES,EP2 antag,FXIa inh,hK5 inh,thrombin 1536,EP2 mod,FXIIa inh
CNC(=O)CSc1nnc(COc2ccccc2C)n1-c1cccc(OC)c1,13.5,.,.,.,26.1,.
O=C(NCCNC(=O)c1cc(OCC(F)(F)F)ccc1OCC(F)(F)F)Nc1ccc(OC(F)(F)F)cc1,4.2,8.2,48.9*,2.7,21.3,18.1
COc1ccc(C2C(C#N)=C(C)NC3=C2C(=O)c2ccccc23)cc1 (stereo not given),49.4*,5.0,8.6,-6.9,-8.0,12.7
COc1ccc(-n2c(CSc3nc(C)cc(C)n3)nnc2SCC(=O)N2CCCCC2C)cc1 (stereo not given),9.7,.,.,.,-26.1,.
OC(c1ccccc1)(c1ccc(F)cc1)C(c1ccccc1)N1CCOCC1 (stereo not given),5.6,-3.9,5.4,-1.3,60.6*,13.8
S=c1[nH]nc(-c2ccco2)n1/N=C/c1cccs1,12.2,4.1,-2.6,-10.2,7.8,8.6
CSc1nc(SCC(=O)O)c2c3c(sc2n1)COC(C)(C)C3,8.5,29.9,22.8,18.2,-2.8,52.0*
Cc1ccccc1C(=O)NNC(=S)NC(=O)COc1ccccc1,13.9,18.1,-176.2,-0.2,-43.5,27.4
CCC(NC(C)C)C(O)c1ccc(O)c(O)c1 (stereo not given),15.2,6.5,-8.8,-0.4,60.6*,12.7
CCCCc1nc(Cl)c(CN2CCc3c(nc(C)[nH]c3=O)C2)[nH]1,9.5,.,.,.,-45.6,.
N#CC(C#N)=C1C=CC=CN1/C(=C\c1ccccc1)C(=O)c1cccs1,49.5*,10.2,0.2,-1.9,1.8,5.5
CCc1nnc2n1N=C(c1ccc(OC)cc1)CS2,12.8,18.6,-2.4,-0.3,6.2,25.4
Cc1ccc(Cl)cc1NS(=O)(=O)c1ccc2c(c1)oc(=O)n2C,5.7,.,.,.,-26.8,.
Cc1ccc(S(=O)(=O)NCCC(c2ccc(F)cc2)c2ccco2)cc1 (stereo not given),3.2,14.0,25.7,20.1,58.4,28.2
CCC1CCc2c(sc(N)c2C(N)=O)C1 (stereo not given),4.5,7.6,-0.3,4.9,-11.8,14.2
CCOC(=O)CSc1ncc(-c2ccccc2)cn1,3.5,0.9,3.5,-12.3,13.9,-8.5
CCCc1nnc(SCC(=O)N2CCCC2)n1CC1CCCO1 (stereo not given),7.2,-3.1,-8.6,0.1,20.9,4.5
CCc1cccc2[nH]c3cc([N+](=O)[O-])ccc3c12,7.5,8.9,-3.0,-2.9,65.2*,1.5
O=C(Nc1ccccc1)c1sccc1Oc1ccc([N+](=O)[O-])cc1F,11.2,-2.0,0.6,0.5,63.2*,8.3
O=C(CN1CCOCC1)Nc1sc2c(c1C(=O)c1ccc(Cl)cc1)CCC2,16.4,.,.,.,62.4*,.
Cc1nnc(SCc2cccc(Oc3ccccc3)c2)n1N,1.8,2.8,58.8*,26.3,16.3,-1.4
CCN(CC)CCN(Cc1cc2cc3c(cc2[nH]c1=O)OCCO3)C(=O)Nc1ccccc1F,13.7,.,.,.,-43.2,.
Cc1ccc(S(=O)(=O)NCC(=O)OCC(=O)Nc2ncc(Cl)cc2Cl)cc1,8.1,5.7,3.9,8.3,23.9,71.3*
N#CCSc1nnc(COc2cccc3ccccc23)n1-c1cccc(Cl)c1,2.7,-5.1,3.7,-5.4,71.5*!,3.6
CC(=O)Nc1ccc(S(=O)(=O)Nc2nc3ccc([N+](=O)[O-])cc3s2)cc1,4.6,-1.5,4.9,-13.0,3.4,7.6
SMILES,EP2 antag,FXIa inh,hK5 inh,thrombin 1536,EP2 mod,FXIIa inh
O=S1(=O)c2ccccc2N=NN1Cc1ccc(Cl)cc1,42.6*,5.0,7.1,5.4,-22.8,16.3
O=C(c1n[nH]c2c1CCCC2)N1CCn2cc(C(F)(F)F)nc2C1,4.9,.,.,.,-45.6,.
Nc1sc2c(c1C(=O)NC1CCS(=O)(=O)C1)CCC2 (stereo not given),11.9,6.8,45.0*,19.3,27.0,20.2
Cc1nn2c(NCCCn3ccnc3)c3c(nc2c1-c1ccc(F)cc1)CCC3,.,.,.,.,-42.2,.
COc1cc(NS(=O)(=O)c2ccc(NC(=S)NC(=O)c3sc4cc(F)ccc4c3Cl)cc2)nc(OC)n1,95.5*,5.5,-13.6,-4.1,-2.9,2.1
CCN1/C(=C/c2ccc3cc(C)ccc3[n+]2C)Sc2ccc3sccc3c21,45.4*,-1.8,-4.3,4.6,-59.9,2.3
CC(C)CNC(=O)Nc1ccc(F)c(Cl)c1,6.0,52.3*,14.4,26.4,-55.8,29.8
